Sampled rows, rich in hits. Any-hit rate of the full collection: about 3.5%.
PRMT1 inh: PRMT1 methyltransferase inhibitors, primary screen, biochemical, fluorescence polarization; Protein arginine N-methyltransferase 1 (Homo sapiens), Q99873; recombinant PRMT1, activity-based probe fluorescence polarization; inhibition, % at 2.79 µM; 370,000 compounds, 1.3% hits; AID 652257, 2013;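 active = inhibition above about 21% made by adding two undisclosed values, limit read from the data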
HTRA1 inhibitor: HTRA1 serine protease inhibitors, primary screen, biochemical, fluorescence polarization, HTS; 340,000 compounds, 0.5% hits; inhibition, % at 5.96 µM; recombinant HTRA1, FP-rhodamine activity-based probe; Q92743; in the data active = inhibition above about 36%
SIAE primary: human SIAE inhibitors, primary screen, biochemical, fluorescence polarization, FP-Rh probe, 1536-well HTS. Sialate O-acetylesterase (Homo sapiens), Q9HAT2. SIAE FP-Rh probe binding. inhibition, % at 9.66 µM. 370,000 compounds, 0.69% hits. AID 1053197, 2014;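 active = inhibition above a cutoff: mean of compounds within the control limits plus 3 SD of those, cut at about 17% in these data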
Target sequence (Q9HAT2 whole entry, looked up): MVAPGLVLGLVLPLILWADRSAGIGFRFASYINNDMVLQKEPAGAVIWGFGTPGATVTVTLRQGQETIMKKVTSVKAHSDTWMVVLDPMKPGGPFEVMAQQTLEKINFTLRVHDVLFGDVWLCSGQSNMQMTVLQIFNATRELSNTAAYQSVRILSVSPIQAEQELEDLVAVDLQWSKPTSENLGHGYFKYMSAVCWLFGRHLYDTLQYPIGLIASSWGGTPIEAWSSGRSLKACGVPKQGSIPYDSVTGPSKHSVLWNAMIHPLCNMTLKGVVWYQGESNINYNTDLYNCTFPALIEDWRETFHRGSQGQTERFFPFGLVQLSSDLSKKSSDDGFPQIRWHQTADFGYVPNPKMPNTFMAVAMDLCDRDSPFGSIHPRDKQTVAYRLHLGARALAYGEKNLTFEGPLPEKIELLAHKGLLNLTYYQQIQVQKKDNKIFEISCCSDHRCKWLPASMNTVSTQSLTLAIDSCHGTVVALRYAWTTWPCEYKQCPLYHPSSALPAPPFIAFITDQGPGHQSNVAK
TCR-CD3 inh: inhibitors of human TCR-CD3 interaction, primary screen, biochemical, fluorescence, TAMRA-labeled TCR probe. 360,000 compounds, 0.37% hits. inhibition, % at 9.4 µM. T-cell receptor (TCR). AID 651800, 2012; in the data active = inhibition above about 19%;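 also: recombinant mutant TCR 2C K166C tagged with TAMRA read by polarization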
mABHD4 FP: ABHD4 inhibitors, primary screen, biochemical, fluorescence polarization, mouse | AID 720543, 2013 | purified mABHD4, FP-Rh probe fluorescence polarization | (Lyso)-N-acylphosphatidylethanolamine lipase (Mus musculus), Q8VD66 | inhibition, % at 8.92 µM | 370,000 compounds, 0.54% hits;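 active = inhibition exceeding the mean over every tested compound plus 3 SD, cut at about 30% in these data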
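system = mouse ABHD4 enzyme, wild type | medium = HEPES pH 7.0, NaCl, Pluronic buffer | also added = FP-Rh probe | incubation = Enzyme–compound pre-incubation 45 min, then probe 60 min, both 25 °C | technique = fluorescence polarization, excitation 525 nm, emission 598 nm, BODIPY TMR filters | controls = S159A mutant high control, sample median low control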
rCAG binder: binders of r(CAG) RNA repeats, primary screen, biochemical, fluorescence. 370,000 compounds, 1.3% hits. r(CAG) RNA repeat, TO-PRO-1 dye displacement fluorescence. inhibition, % at 3 µM;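 active = inhibition above the plate cutoff, the mean of all test compounds on that plate plus 3 SD, cut at about 35% in these data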;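 also: higher means more dye released from RNA so lower well fluorescence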
PRMT1 confirm: PRMT1 methyltransferase inhibitors, confirmation, biochemical, fluorescence polarization, triplicate | recombinant His-PRMT1, activity-based probe fluorescence polarization | shares compounds with PRMT1 inh | 3,300 compounds, 42% hits | inhibition, % at 2.79 µM;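 active = mean inhibition across replicates above the hit cutoff derived for the earlier primary screen, cut at about 22% in these data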
Hits are given with their value; n = inactive; x = not tested or not shown.

SMILES	PRMT1 inh	HTRA1 inhibitor	SIAE primary	TCR-CD3 inh	mABHD4 FP	rCAG binder	PRMT1 confirm
CCn1c2ccccc2c2cc(C=Nn3c(-c4ccccn4)n[nH]c3=S)ccc21	n	x	n	x	n	n	x
O=C1C=CC(=O)N1c1ccc2c(c1)C(NC(=O)C(F)(F)F)c1ccccc1-2 (stereo not drawn)	91	n	n	n	n	n	87
Cc1cc2cc(C=C(C#N)C#N)c(Cl)nc2cc1C	85.8	n	n	n	n	n	n
COC(=O)[C@]12C[C@H](CC(=O)N3CCCCC3)C(=O)N(CCc3ccc(OC)c(OC)c3)C1=C[C@H](C(C)(C)C)O[C@@H]2C	n	x	n	x	n	n	x
O=C(OCC(=O)N1CCN(c2ccccc2)CC1)c1ccc(Cl)nc1	n	n	n	n	n	n	x
COc1ccc(C(=O)Nc2ncc3c(n2)CC(c2ccco2)CC3=O)cc1 (stereo not drawn)	n	n	n	n	n	n	x
c1nc(NCC2CCCC2)c2cc(-c3ccc4c(c3)OCO4)ccc2n1	n	x	n	x	n	x	x
COC(=O)[C@H](Cc1ccccc1)NP(=O)(OC)[C@@H](C)NC(=O)OCc1ccccc1 (stereo partly drawn)	n	x	n	x	n	n	x
CCOC(=O)CNC(c1ccccc1)c1cc(Br)ccc1NC(=O)CCN1CCOCC1 (stereo not drawn)	36.6	n	n	n	n	n	n
Nc1ncc2c(n1)CC(c1ccco1)CC2=O (stereo not drawn)	28	n	n	n	n	n	n
CCOC(=O)N1CCN(C(=O)C[C@H]2C[C@@]3(C(=O)OC)C(=C[C@H](COCc4ccccc4)O[C@@H]3C)N(Cc3ccccc3)C2=O)CC1	n	x	n	x	n	n	x
S=c1[nH]cc(-c2ccccc2)n1-c1ccccc1	34	n	n	n	n	n	n
S=c1[nH]nc(-c2ccco2)n1/N=C/c1ccc(Cl)cc1	25.2	n	n	n	n	n	n
CC(=O)c1cccc(NC(=S)NC2CC2)c1	n	n	n	n	n	n	x
CCC[C@H]1[C@@H](OC(=O)N2CCN(c3ccccc3)CC2)CC[C@@]23CCCN2C(=O)CCC[C@@H]13	n	x	n	x	n	x	x
CN(C)C(CNC(=O)c1cccc(S(=O)(=O)Nc2ccc(SC(F)F)cc2)c1)c1ccccc1 (stereo not drawn)	44	n	n	n	n	n	62
CCn1c(Cc2cccs2)nnc1SCC(=O)Nc1ccc(Cl)cc1C	n	x	n	x	n	n	x
Cc1cccc(N2C(=O)CC(Sc3ncn[nH]3)C2=O)c1 (stereo not drawn)	58	n	n	n	n	n	55
CCCC[n+]1c(C)sc2cc(OC)ccc21	30.2	n	n	n	n	n	n
N#Cc1ccc(-c2ccccc2)nc1SCC(=O)c1cc2ccccc2oc1=O	34	n	n	n	n	n	n
COc1ccc(Br)cc1/C=N/NC(=O)c1cccnc1	n	n	n	n	n	n	x
COc1ccc(CCNC(=O)CC2SC(=NCCc3ccccc3)NC2=O)cc1 (stereo not drawn)	26	n	n	n	n	n	n
CN(C(=O)NC1CCCCC1)[C@H]1C[C@H]2c3[nH]c4ccccc4c3CCN2C(=O)[C@H]1CO	33	n	n	n	n	n	n
CC(C)(C)c1ccc(NC(=O)COC(=O)c2ccc3ncsc3c2)cc1	n	n	n	n	n	n	x
CC1CCCC(NC2CCCCNC2=O)C1 (stereo not drawn)	27	n	n	n	n	n	n
O=C(c1cc(Cl)cc(Cl)c1)N1CC[C@H]2[C@H](CCCN2Cc2cc(F)cc(F)c2)C1	n	x	n	x	n	n	x
COc1cc(C(=O)N/N=C/c2ccc(OC(=O)c3cccc(C)c3)cc2)ccc1O	n	n	n	n	n	n	x
CN(C(=O)COC(=O)c1cc2ccccc2oc1=O)C1CCCCC1	26.6	n	n	n	n	n	n
